# Experimental data pooled from the literature.
# Each line is one published result; the experiments were not run side by side.
SMILES,target or system,test,system,conditions,endpoint,value
Nc1ncnc2c1ncn2[C@@H]1C=C[C@@]2(CO)C[C@@H]12,MT4,"cell growth or viability, MTT",,5 days,CC50,> 100 µg/mL
C=C(CCO)Cn1cnc2c(=O)[nH]c(N)nc21,MT4,"cell growth or viability, MTT",,7 days,CC50,> 100 µM
N=C(N)c1ccccc1OCc1cccc(COc2ccccc2C(=N)N)c1,,haemolysis,sheep,"200 µg/mL, 1 h",haemolysis,0%
CON=C(N)c1ccc(-c2ccc(-c3ccc(C(N)=NOC)cc3)o2)cc1,"Cytochrome P450 2J2 (CYP2J2, Homo sapiens, UniProt P51589)","enzyme activity, substrate",,,Km,0.9 µM
O=c1ccn([C@@H]2C=C[C@@]3(CO)C[C@@H]23)c(=O)[nH]1,MT4,"cell growth or viability, MTT",,5 days,CC50,> 100 µg/mL
C[C@H](Cn1cnc2c(N)ncnc21)OCP(=O)(O)O,MT4,"cell growth or viability, MTT",,5 days,CC50,6.73 µg/mL
N=C(N)c1ccc(OCCSCCOc2ccc(C(=N)N)cc2)cc1,,haemolysis,sheep,"200 µg/mL, 20 h",haemolysis,0%
COc1cccc2c1C(=O)c1c(O)c3c(c(O)c1C2=O)C[C@@](O)(C(=O)CO)C[C@@H]3O[C@H]1C[C@H](N)[C@H](O)[C@H](C)O1,BJ,cell growth or viability,,,IC50,0.1 µM
CC(=O)Nc1nnc(N2CCN([C@@H](C)c3ccc4c(c3)OCO4)CC2)s1,,,"dog, plasma",1 µM,fraction unbound,0.125
Cc1ccnc2c1NC(=O)c1cccnc1N2C1CC1,MT4,"cell growth or viability, MTT",,5 days,CC50,0.82 µg/mL
N=C(N)c1ccc(OCCCCCCCOc2ccc(C(=N)N)cc2)cc1,,haemolysis,sheep,"200 µg/mL, 20 h",haemolysis,9.2%
Cc1ncsc1-c1ccc(CNC(=O)[C@@H]2C[C@@H](O)CN2C(=O)[C@@H](NC(=O)CCCCCCCCCCNC(=O)O[C@H]2C[C@@H](C)C=C3C=C[C@H](C)[C@H](CC[C@@H]4C[C@@H](O)CC(=O)O4)[C@H]32)C(C)(C)C)cc1,,metabolic stability,"mouse, liver microsomes","1 µM, 5 min, pH 7.4",compound remaining,41.2%
N=C(N)c1ccc(OCc2ccc(COc3ccc(C(=N)N)cc3)cc2)cc1,,haemolysis,sheep,"200 µg/mL, 20 h",haemolysis,0.4%
Cc1ccc2c(c1)nc(/C=C/c1cccc3cccnc13)n2-c1ccccc1,,metabolic stability,"rat, liver microsomes","1.5 µM, 45 min",compound remaining,17.8%
COc1cc(/C=C/C(=O)OCCCc2ccc(O[C@H](COC(=O)/C=C/c3ccc(O)c(OC)c3)[C@@H](OC)c3ccc(O)c(OC)c3)c(OC)c2)ccc1O,MT4,cell growth or viability,,72 h,CC50,> 10 µM
